# Assay results of several laboratories.
# Protocols differ between the studies behind these lines.
# Target: Carbonic anhydrase 12 (CA12, Homo sapiens, UniProt O43570)
# Read-out: enzyme activity
# Action: inhibitor
Compound,method,quantity,value
Cc1cc(=O)oc2cc(OCCCCSC#N)ccc12,stopped-flow,Ki,54.2 nM
NS(=O)(=O)c1ccc(-c2ccc(Nc3ccc(F)c(Cl)c3)cc2)cc1,absorbance,IC50,2780 nM
CS(=O)(=O)Nc1ccc(Nc2nc(-c3cc4cc(Br)ccc4oc3=O)cs2)cc1Oc1ccccc1,absorbance,IC50,610 nM
CC1CCCCC1OC(=O)c1ccc(=O)oc1 (stereo not shown),stopped-flow,Ki,82800 nM
N#CSCCCCOc1ccc2c(-c3ccccc3)cc(=O)oc2c1,stopped-flow,Ki,234 nM
CS(=O)(=O)Nc1ccc(Nc2nc(-c3cc4ccccc4oc3=O)cs2)cc1Oc1ccccc1,absorbance,IC50,790 nM
COc1ccc(-n2cc(COC(=O)c3ccc(=O)oc3)nn2)cc1,stopped-flow,Ki,54800 nM
COc1ccc2oc(=O)c(-c3csc(Nc4ccc(C(=O)O)cc4)n3)cc2c1,absorbance,IC50,1880 nM
NS(=O)(=O)c1ccc(-c2ccc(Nc3ccncc3)cc2)cc1,absorbance,IC50,880 nM
Cc1ccc(OC(=O)c2ccc(=O)oc2)cc1,stopped-flow,Ki,1830 nM
